In ChEMBL document CHEMBL4387746, “Chemical conversion of nicotinamide into type I positive allosteric modulator of α7 nAChRs” (Bioorg Med Chem Lett, 2019):
Activity calls are given as the source filed them. The calls are words filed in the database; no cut-off is given here.

Assays:
Type in all cases: cell-based
[1] = molecular target: T1, Neuronal acetylcholine receptor subunit alpha-7 (Homo sapiens, UniProt P36544); test: (§1) Positive allosteric modulation activity at human alpha7 nAChR expressed in Xenopus laevis oocytes assessed as increase in acetylcholine-induced channel current at -90 mV holding potential preincubated for 2 mins followed by co-application with acetylcholine for 10 secs by two-electrode voltage clamp method
T1 sequence (P36544 whole entry): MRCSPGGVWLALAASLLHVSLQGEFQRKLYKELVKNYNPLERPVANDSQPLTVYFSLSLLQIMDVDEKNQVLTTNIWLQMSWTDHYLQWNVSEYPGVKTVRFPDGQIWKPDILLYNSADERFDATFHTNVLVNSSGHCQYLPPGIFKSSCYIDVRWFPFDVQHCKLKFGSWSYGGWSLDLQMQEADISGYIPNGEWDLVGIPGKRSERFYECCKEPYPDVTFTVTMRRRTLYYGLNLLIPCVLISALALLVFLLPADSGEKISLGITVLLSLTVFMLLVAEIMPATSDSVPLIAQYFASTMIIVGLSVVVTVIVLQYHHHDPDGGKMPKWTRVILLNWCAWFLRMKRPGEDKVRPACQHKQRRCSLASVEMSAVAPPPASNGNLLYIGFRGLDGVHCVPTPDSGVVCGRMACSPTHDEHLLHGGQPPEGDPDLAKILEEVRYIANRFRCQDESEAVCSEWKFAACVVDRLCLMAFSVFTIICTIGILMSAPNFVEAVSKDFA
Procedure, shortened: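 Human α7 nAChR was recorded in Xenopus oocytes by two-electrode voltage clamp, with 100 μM ACh as agonist. EC50 is the compound concentration giving half of the maximum activation effect. Data come from 2–5 individual oocytes.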

[2] = molecular target: T1, Neuronal acetylcholine receptor subunit alpha-7; test: as §1, with “current at 10 uM” for “current”, “method relative to control” for “method”
Procedure, shortened: (§2)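 Human α7 nAChR expressed in Xenopus laevis oocytes and recorded by two-electrode voltage clamp. Each compound was tested at 10 μM with 100 μM ACh. Data come from 2–5 individual oocytes.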

[3] = molecular target: T1, Neuronal acetylcholine receptor subunit alpha-7; test: Agonist activity at human alpha7 nAChR expressed in Xenopus laevis oocytes assessed as increase in channel current at -90 mV holding potential by two-electrode voltage clamp method
[4] = molecular target: T1, Neuronal acetylcholine receptor subunit alpha-7; test: Positive allosteric modulation activity at alpha7 nAChR (unknown origin) expressed in Xenopus laevis oocytes assessed as increase in acetylcholine-induced channel current at 10 uM at -90 mV holding potential by two-electrode voltage clamp method relative control; procedure, shortened: as §2
[5] = molecular target: T1, Neuronal acetylcholine receptor subunit alpha-7; test: as §1, with “current by measuring maximum efficacy of acetylcholine at 10 uM” for “current”, “method (reference value: 339%)” for “method”
Procedure, shortened: (§3)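 ACh concentration-response on α7-expressing Xenopus oocytes, run without compound or after 2 min preincubation with 10 μM compound. Peak currents were normalised to the current evoked by 100 μM ACh alone. Curves were fitted for Emax, ACh EC50 and Hill coefficient, n = 4 per point.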

[6] = molecular target: T1, Neuronal acetylcholine receptor subunit alpha-7; test: as §1, with “current at 0.1 uM to 30 uM” for “current”, “method relative to control” for “method”
Procedure, shortened: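 A control current to 100 μM ACh alone was recorded first. Oocytes expressing α7 nAChR were then preincubated 2 min with compound at 0.1–30 μM, followed by co-application with 100 μM ACh for 10 s. Peak currents were normalised to the 100 μM ACh-alone amplitude. Data were fitted for EC50, Emax and Hill coefficient, n = 4 per point.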

[7] = molecular target: T1, Neuronal acetylcholine receptor subunit alpha-7; test: Induction of desensitization of human alpha7 nAChR expressed in Xenopus laevis oocytes assessed as acetylcholine-induced channel desensitization time constant at 10 uM at -90 mV holding potential by two-electrode voltage clamp method (reference value: 6.37 +/- 2.56)
[8] = molecular target: T1, Neuronal acetylcholine receptor subunit alpha-7; test: as §1, with “current by measuring maximum efficacy of acetylcholine at 10 uM” for “current”, “method relative to control” for “method”; procedure, shortened: as §3
[9] = molecular target: Neuronal acetylcholine receptor; alpha3/beta4 (Rattus norvegicus) (UniProt P04757+P12392); test: as §1, with “rat alpha3beta4” for “human alpha7”, “current at 10 uM” for “current”, “method relative to control” for “method”
[10] = molecular target: Neuronal acetylcholine receptor; alpha4/beta2 (Rattus norvegicus) (UniProt P09483+P12390); test: as §1, with “rat alpha4beta2” for “human alpha7”, “current at 10 uM” for “current”, “method relative to control” for “method”
[11] = molecular target: T2, 5-hydroxytryptamine receptor 3A (Homo sapiens) (UniProt P46098); test: as §1, with “5-HT3A receptor” for “alpha7 nAChR”, “current at 10 uM” for “current”, “method relative to control” for “method”
T2 sequence (whole entry): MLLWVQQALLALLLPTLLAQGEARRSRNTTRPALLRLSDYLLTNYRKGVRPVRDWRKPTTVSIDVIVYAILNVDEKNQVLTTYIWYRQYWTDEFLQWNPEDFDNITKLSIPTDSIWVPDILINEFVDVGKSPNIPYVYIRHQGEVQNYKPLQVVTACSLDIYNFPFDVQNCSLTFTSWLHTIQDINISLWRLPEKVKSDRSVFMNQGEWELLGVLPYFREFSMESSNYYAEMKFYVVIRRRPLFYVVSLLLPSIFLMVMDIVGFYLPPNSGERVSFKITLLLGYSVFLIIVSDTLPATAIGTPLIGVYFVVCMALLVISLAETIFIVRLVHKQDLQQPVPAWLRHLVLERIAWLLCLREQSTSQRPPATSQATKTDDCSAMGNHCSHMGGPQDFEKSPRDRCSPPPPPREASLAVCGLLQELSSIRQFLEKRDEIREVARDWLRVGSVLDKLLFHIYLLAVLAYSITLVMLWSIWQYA

Row | SMILES | Emax [2] [%] | Activity [3] | other results
1 | COc1ccccc1-c1cnc(N)c(C(=O)Nc2c(C)cccc2Cl)c1 | 1010 | inactive | EC50 [1]: 4.32 µM
2 | Cc1cc(-c2cnc(N)c(C(=O)Nc3ccccc3)c2)ccc1F | 94 | inactive | 
3 | Cc1cccc(Cl)c1NC(=O)c1cc(-c2ccc(Cl)c(F)c2)cnc1N | 229 | inactive | 
4 | Cc1cc(F)ccc1-c1cnc(N)c(C(=O)Nc2c(C)cccc2Cl)c1 | 225 | inactive | 
5 | Cc1cc(-c2cnc(N)c(C(=O)Nc3ccccc3C)c2)ccc1F | 156 | inactive | 
6 | Cc1cccc(Cl)c1NC(=O)c1cc(-c2ccc(F)cc2Cl)cnc1N | 186 | inactive | 
7 | Cc1cccc(Cl)c1NC(=O)c1cc(-c2cccnc2)cnc1N | 138 | inactive | 
8 | Cc1cccc(Cl)c1-n1cnc2ccc(-c3ccc(F)cc3)cc2c1=O |  |  | Emax [4]: 76%
9 | Cc1cccc(Cl)c1NC(=O)c1cc(-c2ccccc2F)cnc1N | 119 | inactive | 
10 | Cc1cccc(Cl)c1NC(=O)c1cncc(-c2ccc(F)cc2)c1 | 248 | inactive | 
11 | Cc1cccc(Cl)c1-n1cnc2nc(SCc3ccccc3)sc2c1=O |  |  | Emax [4]: 1630%
12 | Cc1cccc(Cl)c1NC(=O)c1cc(-c2ccc(F)cc2)ccc1N | 136 | inactive | 
13 | Cc1ccc(Nc2nc3ncn(-c4c(C)cccc4Cl)c(=O)c3s2)cc1 |  |  | Emax [4]: 1620%
14 | Cc1cccc(Cl)c1NC(=O)c1cc(-c2ccoc2)cnc1N | 111 | inactive | 
15 | Cc1cccc(Cl)c1NC(=O)c1cncc(-c2ccc(Cl)cc2)c1 | 150 | inactive | 
16 | COc1ccc(-c2ccc3ncn(-c4c(C)cccc4Cl)c(=O)c3c2)cc1 |  |  | Emax [4]: 65%
17 | Cc1cccc(Cl)c1NC(=O)c1cc(-c2ccsc2)cnc1N | 153 | inactive | 

The next lines start with results.

Row | Emax [2] [%] | Activity [3] | SMILES | other results
18 | 372 | inactive | Cc1ccc(-c2cnc(N)c(C(=O)Nc3c(C)cccc3Cl)c2)c(F)c1 | 
19 | 109 | inactive | CC(=O)Nc1ccc(-c2cnc(N)c(C(=O)Nc3c(C)cccc3Cl)c2)cc1 | 
20 | 609 | inactive | Cc1ccc(-c2cnc(N)c(C(=O)Nc3c(C)cccc3Cl)c2)cc1F | EC50 [1]: 3.31 µM
21 | 603 | inactive | Cc1ccc(-c2cncc(C(=O)Nc3c(C)cccc3Cl)c2)cc1 | EC50 [1]: 1.97 µM
22 | 257 | inactive | Cc1cccc(Cl)c1NC(=O)c1cc(-c2ccc(O)cc2)cnc1N | 
23 | 531 | inactive | COc1ccc(-c2cnc(N)c(C(=O)Nc3c(C)cccc3Cl)c2)cc1 | EC50 [1]: 8.5 µM
24 | 495 | inactive | Cc1cccc(Cl)c1NC(=O)c1cc(-c2ccc(F)c(Cl)c2)cnc1N | EC50 [1]: 5.49 µM
25 | 86 | inactive | Cc1cccc(Cl)c1NC(=O)c1cc(-c2cccc(F)c2)cnc1N | 
26 | 164 | inactive | Cc1cccc(Cl)c1NC(=O)c1cc(-c2ccc(C(F)(F)F)cc2)cnc1N | 
27 | 604 | inactive | Cc1cccc(Cl)c1NC(=O)c1cc(-c2ccc(F)cc2)cnc1N | EC50 [1]: 4.57 µM
28 | 539 | inactive | Cc1ccc(-c2cnc(N)c(C(=O)Nc3c(C)cccc3Cl)c2)cc1 | EC50 [1]: 3.19 µM
29 | 273 | inactive | Cc1cccc(Cl)c1NC(=O)c1cc(-c2ccccc2)cnc1N | 
30 | 135 | inactive | Cc1cccc(Cl)c1NC(=O)c1cc(-c2ccc([N+](=O)[O-])cc2)cnc1N | 
31 | 278 | inactive | Cc1cccc(Cl)c1NC(=O)c1cc(-c2ccc(Cl)cc2)cnc1N | 
32 | 212 | inactive | COc1cccc(-c2cnc(N)c(C(=O)Nc3c(C)cccc3Cl)c2)c1 | 
33 | 153 | inactive | Cc1cccc(Cl)c1NC(=O)c1cc(-c2ccc(OC(F)(F)F)cc2)cnc1N | 
34 | 1470 | inactive | Cc1cc(-c2cnc(N)c(C(=O)Nc3c(C)cccc3Cl)c2)ccc1F | Emax [5]: 2170%; EC50 [1]: 3.34 µM; Activity [6]: Dose-dependent effect; K [7]: 3.49; fold change (FC) [8]: 7; Emax [9]: 78%; Emax [10]: 72%; Emax [11]: 94%
35 | 455 | inactive | CCc1ccc(-c2cnc(N)c(C(=O)Nc3c(C)cccc3Cl)c2)cc1 | EC50 [1]: 1.35 µM
36 | 774 | inactive | CSc1ccc(-c2cnc(N)c(C(=O)Nc3c(C)cccc3Cl)c2)cc1 | EC50 [1]: 4.96 µM
